Screening results from PubChem.
A selection: hits, their analogues and other compounds. The true share with any hit is near 3.9%.
TAAR1 antagonist – antagonists of human TAAR1; inhibition, % at 3 µM; CHO RD-HGA16 TAAR1, Fluo-8 calcium fluorescence, antagonist; Q96RJ0; 360,000 tested, 1.5% active;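 active = inhibition above a per-plate cutoff, the mean inhibition of test compounds on that plate plus 3 SD, cut at about 49% in these data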;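 also: 0% = DMSO plus EC80 beta-PEA response and 100% = DMSO alone without agonist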
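Assay system: CHO-derived RD-HGA16 cells stably expressing human TAAR1 plus Gα16. Timing: 140 s kinetic read after compound, 140 s after agonist. Technique: kinetic Fluo-8 calcium fluorescence measurement. Measure: % inhibition of agonist calcium response.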
CRFR2-BP antag – CRF-BP/CRF-R2 complex antagonism. HEK293 CRF-R2/CRF-BP, CRF-induced calcium fluorescence. inhibition, % at 11.8 µM. 350,000 tested, 0.59% active. AID 588475;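 active = inhibition of the ligand-induced calcium signal above about 50% at the single tested concentration, limit read from the data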
CRFBP-R2 agonist – CRF-BP/CRF-R2 complex agonism. HEK293 CRF-R2/CRF-BP, calcium dye fluorescence (FLIPR); percent of saturating CRF peptide response. activation, % at 13.2 µM. 350,000 tested, 0.46% active;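 active = activation of at least 50%, plus an integration ratio under a set limit after plate pattern correction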;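 also: plate controls were neutral control wells without compound for no effect and CRF at EC100 for full effect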
TAAR1 agonist – agonists of human TAAR1; Q96RJ0; CHO RD-HGA16 TAAR1, Fluo-8 calcium fluorescence; vehicle wells 0%, saturating PEA agonist 100%; activation, % at 3 µM; 360,000 tested, 0.99% active; AID 624467;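 active = activation above the mean activation of all test compounds in the run plus 3 SD, cut at about 38% in these data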
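System: CHO-derived RD-HGA16 cells with stable Gα16 and human TAAR1 / Times: 17-24 h plating, Fluo-8 75 min 37 °C, 30 min RT / Technique: calcium-sensitive Fluo-8 signal, excitation 470-495, emission 515-575 nm / Measure: % activation relative to PEA EC100 response / Benchmarks: DMSO and PEA EC100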
TMEM16A act – activates or potentiates the mouse TMEM16A chloride channel | Q8BHY3 | B-score at 10 µM | 340,000 tested, 0.3% active | HEK293 TMEM16A/YFP-H148Q/I152L, iodide quench fluorescence; active compounds read low | AID 623877;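 active = fluorescence-ratio B-score plate-corrected deviation score at least 3 library SD below zero, with starting fluorescence score within 5 deviations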;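 also: channel opened by trigger with iodide after compound preincubation; score built on the fluorescence ratio of max minus min over baseline; more negative score means more quench and so TMEM16A activation or potentiation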
Target sequence (Q8BHY3 whole entry, looked up): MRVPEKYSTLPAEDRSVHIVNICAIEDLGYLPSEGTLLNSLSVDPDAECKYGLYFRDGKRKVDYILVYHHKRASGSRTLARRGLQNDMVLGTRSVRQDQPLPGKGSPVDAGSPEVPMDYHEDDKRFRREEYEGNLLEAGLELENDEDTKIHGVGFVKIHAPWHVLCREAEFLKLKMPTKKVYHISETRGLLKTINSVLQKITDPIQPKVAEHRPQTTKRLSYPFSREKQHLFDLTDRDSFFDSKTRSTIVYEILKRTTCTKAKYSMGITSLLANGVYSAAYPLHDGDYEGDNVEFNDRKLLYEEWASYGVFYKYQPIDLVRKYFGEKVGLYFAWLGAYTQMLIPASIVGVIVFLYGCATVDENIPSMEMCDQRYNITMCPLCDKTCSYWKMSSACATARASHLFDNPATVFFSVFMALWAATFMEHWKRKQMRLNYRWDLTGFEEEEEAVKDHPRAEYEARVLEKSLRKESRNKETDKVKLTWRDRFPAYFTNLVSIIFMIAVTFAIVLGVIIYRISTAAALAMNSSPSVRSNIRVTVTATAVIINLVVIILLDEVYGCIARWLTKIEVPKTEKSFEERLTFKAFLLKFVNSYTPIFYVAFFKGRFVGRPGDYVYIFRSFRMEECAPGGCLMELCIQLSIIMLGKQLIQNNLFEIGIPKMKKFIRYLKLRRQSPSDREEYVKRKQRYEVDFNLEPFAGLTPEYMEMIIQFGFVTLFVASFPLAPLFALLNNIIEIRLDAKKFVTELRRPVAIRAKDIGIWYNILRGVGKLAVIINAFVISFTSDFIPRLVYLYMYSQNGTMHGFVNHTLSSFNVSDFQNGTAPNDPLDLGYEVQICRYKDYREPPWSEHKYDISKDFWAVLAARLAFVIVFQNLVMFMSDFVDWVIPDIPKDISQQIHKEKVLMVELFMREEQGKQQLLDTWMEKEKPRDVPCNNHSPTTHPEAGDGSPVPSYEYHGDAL
TMEM16A inh – mouse TMEM16A channel inhibition, primary screen; HEK293 TMEM16A/YFP iodide influx fluorescence, ionomycin; Q8BHY3; AID 588511; normalized B-score (activity score, 25-100; higher = stronger inhibition) at 10 µM; 310,000 tested, 1.2% active;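 active = ratio plate-corrected score three or more library SD toward inhibition, starting fluorescence score within five deviations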;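 also: score derived from kinetic fluorescence span divided by baseline fluorescence per well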
Numbers without * were called inactive; i = inactive; / = no result shown.

SMILES | TAAR1 antagonist | CRFR2-BP antag | CRFBP-R2 agonist | TAAR1 agonist | TMEM16A act | TMEM16A inh
CCN1CCN(c2nc3ccccc3nc2C(C#N)S(=O)(=O)c2ccc(C)c(C)c2)CC1 (configuration not stated) | 7.8 | -1.2 | -0.4 | 16.7 | i | i
CCOc1ccccc1Nc1ccnc2cc(Cl)ccc12 | 18.4 | 59.4* | -15.8 | 4.9 | i | i
CCCCNC(=O)C1c2ccccc2OCC(=O)N1CCCN1CCOCC1 (configuration not stated) | 1.4 | / | / | 0.7 | / | /
COc1cccc(N)c1 | 4.7 | / | / | 2.1 | / | /
COc1ccc(N(CC(=O)N2CCN(Cc3ccccc3)CC2)S(C)(=O)=O)cc1Cl | -0.5 | -0.3 | -0.9 | 0.8 | i | i
COc1cccc(CNC23CC4CC(CC(C4)C2)C3)c1OCc1ccccc1 | -16.4 | -26.2 | -0.1 | 13.5 | i | i
C=CCN(C(=O)c1csnn1)C(C(=O)NCc1ccccc1)c1cccs1 (configuration not stated) | 0.7 | 5.9 | 0.7 | -0.5 | i | i
N#Cc1ccc(Oc2cccc3cccnc23)c([N+](=O)[O-])c1 | 4.0 | -25.4 | 2.6 | 0.8 | -5.76* | i
CCOc1cc(C(=O)N/N=C/c2ccoc2)cc(OCC)c1OCC | -0.8 | -7.2 | -0.9 | -1.4 | i | i
Cc1ccnc(NC(=O)c2cccc(NC(=O)c3ccc(Cl)c(Cl)c3)c2)c1 | 54.1* | 10.2 | 1.8 | 13.8 | i | /
CNC(=O)c1ccc(NC(=O)Nc2ccccc2)cc1 | 9.7 | 3.2 | -0.4 | 40.0* | i | i
CCC(=O)OCc1c(C(F)(F)F)nn(C)c1Sc1ccc(F)cc1 | 11.7 | 51.1* | 0.5 | 8.2 | i | i
Cc1ccc(-c2nnn(CC(=O)N3CCCCC3)n2)cc1 | -12.5 | 7.7 | -2.7 | 0.5 | i | i
Cc1ccc(CNC(=S)NC2CCC(C(C)(C)C)CC2)cc1 (configuration not stated) | 6.3 | -10.4 | 0.3 | 0.1 | i | i
CCC(=O)Oc1ccc(C2NC(=O)c3ccccc3O2)cc1OC (configuration not stated) | -3.6 | 15.3 | -1.1 | 7.9 | i | i
O=C1C[C@@H](c2ccc(O)cc2)Oc2cc(O)cc(O)c21 | -2.4 | 0.9 | 1.2 | 15.9 | i | i
OCc1nc2ccccc2n1Cc1ccc(Cl)cc1 | -13.2 | 12.6 | -0.3 | 3.0 | i | i
O=C(CSc1nnnn1-c1ccccc1)NCCCN1CCCC1=O | -13.8 | 57.2* | 2.6 | 4.7 | i | /
COc1ccc2c(c1)-c1nc(/N=C/c3c(O)ccc4ccccc34)sc1CC2 | -5.9 | 9.5 | -1.9 | 3.5 | i | /
COc1ccc(CNn2c(C)nc3ccccc3c2=O)cc1 | 27.5 | -18.7 | -0.5 | 5.5 | i | i
Nc1cccc(Oc2ccc3c(c2)C(=O)N(CC2CCCO2)C3=O)c1 (configuration not stated) | -12.9 | -10.7 | 0.4 | 2.1 | i | i
CCOc1ccc2oc(C(=O)Nc3ccc4c(c3)OCO4)c(C)c2c1 | -1.0 | -1.2 | 1.7 | 0.8 | i | i
COc1ccccc1NC(=O)N1CCN(c2ccc(F)cc2)CC1 | -15.5 | -4.9 | -0.2 | 1.6 | i | i
CC(=O)c1ccc(NC(=O)c2cccc(NC(=O)c3ccccc3)c2)cc1 | 50.2* | 6.5 | 0.5 | 12.1 | i | i
COc1ccc(CNC(=O)Nc2nc(C(N)CCc3ccccc3)cs2)cc1 (configuration not stated) | 31.2 | / | / | 21.1 | / | /
SMILES | TAAR1 antagonist | CRFR2-BP antag | CRFBP-R2 agonist | TAAR1 agonist | TMEM16A act | TMEM16A inh
O=C(Nc1ccc(N2CCN(C(=O)c3ccco3)CC2)cc1)c1ccc([N+](=O)[O-])cc1Cl | 2.6 | 5.5 | 0.2 | 4.0 | i | i
O=C(NCc1ccco1)C(c1ccccc1)N(C(=O)Cc1cccs1)c1ccccc1F (configuration not stated) | 58.0* | 3.2 | -0.9 | 9.8 | i | i
COc1ccc(CNC(=O)CN(Cc2ccccc2)C(=O)c2csnn2)cc1 | 0.8 | -10.0 | 0.8 | 9.4 | i | i
Cc1ccc(C(=O)Nc2ccc(Cc3ccncc3)cc2)cc1[N+](=O)[O-] | 60.5* | 22.5 | -6.2 | 15.2 | i | 100*
O=C(CS(=O)(=O)c1cn(CC(=O)N2CCCC2)c2ccccc12)Nc1ccccc1F | -26.1 | 6.3 | 2.0 | 4.6 | i | i
COc1ccc(CCNC(=O)c2ccccc2NC(=O)CN2CCN(c3ccccc3O)CC2)cc1 | 64.0* | 1.3 | 0.7 | 14.5 | i | /
CCOC(=O)c1sc(NC(=O)CSc2nccc(C)n2)c(C#N)c1C | 2.7 | 3.7 | 0.7 | 1.9 | i | i
Cc1ccc(S(=O)(=O)Nc2cc(C(=O)Nc3cc(C)cc(C)c3)ccc2Cl)cc1 | 30.2 | 55.2* | -2.1 | 9.1 | i | i
C=CCC1=C/C(=C\c2c(N)n3nc(CC(=O)N4CCCC4)sc3nc2=O)C=C(OC)C1=O | -6.9 | -105.5 | 71.0* | 4.9 | i | i
O=C(Nc1ccccc1Cc1ccccc1)c1ccccc1NS(=O)(=O)c1ccc(Cl)s1 | 33.3 | 104.8* | 35.0 | 4.2 | i | 25*
O=S(=O)(c1ccc2oc(=S)[nH]c2c1)N1CCCCC1 | -8.9 | 2.0 | 0.6 | 1.6 | i | i
COc1ccc(NC(=O)Cn2c3ccccc3c3nc4n(c(=O)c32)CCS4)cc1 | -18.8 | 6.8 | -4.0 | 1.8 | i | i
CCCCn1cnc2c(c(-c3ccccc3)c(-c3ccccc3)n2Cc2ccco2)c1=N | -13.0 | -11.1 | -1.4 | 34.6 | i | 100*
Cc1c(O)cc2c(c1O)C(=O)CC(c1ccccc1)O2 (configuration not stated) | 8.3 | -38.2 | 105.3* | -0.3 | -6.48* | 100*
O=C(NCCOc1ccccc1)C1CCC(=O)N(CCN2CCOCC2)C1 (configuration not stated) | -15.2 | 3.3 | 4.7 | 8.4 | i | i
NC(=S)N/N=C/c1ccc(C23CC4CC(CC(C4)C2)C3)cc1 | / | -17.8 | 3.0 | / | / | i
Cc1ccc(S(=O)(=O)C(C#N)c2nc3ccccc3nc2N2CC(C)OC(C)C2)cc1C (configuration not stated) | 0.1 | -7.0 | 1.1 | 11.8 | i | 100*
CN1CCN(C2=C(Cl)C(=O)C(c3cnc(N4CCCCC4)s3)=C(Cl)C2=O)CC1 | / | -17.2 | 0.5 | / | i | 100*
